Test results published in PMC3181126 (Journal of medicinal chemistry, 2011).
Where “and” joins values, the source holds several entries; their conditions need not be identical. Identical values can stand only once.

Legend:
BxPC3 cells [1] = experiment: Competition of compound 16 by σ2 agonists, flow cytometry; assay type: cell-based, human; settings: preloading 45 min at increasing concentrations, then 16 (25 nM) 45 min
BxPC3 cells [2] = experiment: Cell viability at increasing seeding density; assay type: cell-based, human; settings: 100 μM, seeding density 1 × 10^5 to 9 × 10^5
[3] = Fluorescence spectroscopy; assay type: physicochemical; settings: for Φ (quantum yield): standard quinine sulfate; for excitation peaks (λexc): approximate values, solvent not stated
Method in brief: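 Spectra taken in EtOH, CHCl3 and PBS on free bases (hydrochlorides also in EtOH/PBS), with 10 nm excitation/emission bandpass. Emission scanned 300–700 nm; excitation scanned 250–450 or 300–550 nm by compound. Quantum yield was relative to a quinine sulfate standard (reference value 0.546), with absorbance below 0.2 at 347 nm. Spectra were instrument-corrected and integrated, and a refractive-index correction applied.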

[4] = Molar extinction coefficient; assay type: physicochemical; settings: EtOH solutions
Method in brief: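 Absorbance spectra (200–600 nm) of test compound in EtOH at 1–100 μM, in 1 cm quartz cuvettes. ε was obtained by fitting Beer's law to absorbance at the excitation wavelength. Measurements were repeated twice.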

σ2 receptor = biological target: T1, σ2 receptor (Rattus norvegicus, UniProt Q5U3Y7); experiment: σ2 receptor radioligand binding, [3H]DTG with; settings: from Ki σ1 (guinea-pig brain) and Ki σ2 (rat liver)
T1 sequence (Q5U3Y7 1-176): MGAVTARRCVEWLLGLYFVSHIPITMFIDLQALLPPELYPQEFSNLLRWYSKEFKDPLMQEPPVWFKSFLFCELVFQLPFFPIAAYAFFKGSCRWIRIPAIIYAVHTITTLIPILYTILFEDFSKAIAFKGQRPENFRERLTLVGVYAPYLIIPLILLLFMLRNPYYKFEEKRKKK

λem ([3]; CHCl3) | λexc ([3]; CHCl3) | Φ (quantum yield) ([3]; CHCl3) | λem ([3]; EtOH, free bases) | λexc ([3]; EtOH, free bases) | Φ (quantum yield) ([3]; EtOH, free bases) | λem ([3]; PBS, free bases) | λexc ([3]; PBS, free bases) | ε (molar extinction coefficient) [4] | excitation peaks (λexc) [3] | SMILES | effect on mean fluorescence intensity of 16 (BxPC3 cells [1]) | cell death versus cell density (BxPC3 cells [2]) | σ2 versus σ1 selectivity (σ2 receptor)
– | – | – | – | – | – | – | – | – | – | COc1cccc2c1CCCC2CCCN1CCN(C2CCCCC2)CC1 (stereo not shown) [compound 1, 1-cyclohexyl-4-[3-(5-methoxy-1,2,3,4-tetrahydronaphthalen-1-yl)propyl]piperazine] | decreased the mean fluorescence intensity of 16 | decreased cell death as the density increased | –
515 nm | 450 nm | 0.17 | 520 nm | 476 nm | 0.08 | 535 nm | 480 nm | 14391 L/mol/cm | – | COc1cccc2c1CCCC2CCCN1CCN(C2CCN(CCCCCCNc3ccc([N+](=O)[O-])c4nonc34)CC2)CC1 (stereo not shown) [compound 7, 6-[4-[4-[3-(5-Methoxy-1,2,3,4-tetrahydronaphthalen-1-yl]propyl]piperazin-1-yl]piperidino]-N-(7-nitro-2,1,3-benzoxadiazol-4-yl)hexanamine] | – | – | –
490 nm | 346 nm | 0.32 | 507 nm | 335 nm | 0.29 | 510 nm | 340 nm | 2600 L/mol/cm | ~ 335 nm and ~ 450 nm | COc1cccc2c1CCCC2CCCN1CCN(C2CCN(CCCCCCNS(=O)(=O)c3cccc4c(N(C)C)cccc34)CC2)CC1 (stereo not shown) [compound 8, 5-Dimethylaonaphthalene-1-sulfonic acid 6-[4-[4-[3-(5-methoxy-1,2,3,4-tetrahydronaphthalen-1-yl)propyl]piperazin-1-yl]piperidino]hexanamide] | – | – | –
512 nm | 450 nm | 0.18 | 520 nm | 465 nm | 0.04 | 520 nm | 460 nm | 6544 L/mol/cm | ~ 335 nm and ~ 450 nm | O=[N+]([O-])c1ccc(NCCOCCOc2cccc3c2CCCC3CCCN2CCN(C3CCCCC3)CC2)c2nonc12 (stereo not shown) [compound 17, 2-[2-[5-[3-(4-Cyclohexylpiperazin-1-yl)propyl]-5,6,7,8-tetrahydronaphthalen-1-yloxy]ethoxy]-N-(7-nitro-2,1,3-benzoxadiazol-4-yl)ethanamine] | – | – | –
490 nm | 340 nm | 0.30 | 507 nm | 335 nm | 0.20 | 485 nm | 345 nm | 4000 L/mol/cm | – | CN(C)c1cccc2c(S(=O)(=O)NCCCCCCOc3cccc4c3CCCC4CCCN3CCN(C4CCCCC4)CC3)cccc12 (stereo not shown) [compound 18, 5-Dimethylaonaphthalene-1-sulfonic acid 6-[5-[3-(4-cyclohexylpiperazin-1-yl)propyl]-5,6,7,8-tetrahydronaphthalen-1-yloxy]hexanamide] | – | – | did not show any σ2 versus σ1 selectivity
– | – | – | – | – | – | – | – | – | – | Fc1cccc(F)c1[C@H]1CC[C@@H](N2CCN(C3CCCCC3)CC2)CC1 [compound 20, cis-1-cyclohexyl-4-[4-(2,6-difluorophenyl)cyclohexyl]piperazine] | decreased the mean fluorescence intensity of 16 | decreased cell death as the density increased | –
